Measured values: ChEMBL document CHEMBL1649446, “Comparative antipneumococcal activities of sulopenem and other drugs” (2009)
Converted amounts (≈) assume the structure as drawn.

How the values were obtained:
Assay type in all cases: functional
Streptococcus pneumoniae [1] = experiment: Antimicrobial activity against Streptococcus pneumoniae 1 by time-kill analysis
How it was run: (§1)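 Time-kill in cation-adjusted Mueller-Hinton broth with 5% lysed horse blood; inocula 5 × 105 to 5 × 10^6 CFU/ml; drugs at MIC, 2× and 4× MIC; 35°C shaking water bath; viable counts at 0, 3, 6, 12 and 24 h. Bactericidal if ≥3 log10 CFU/ml (99.9%) reduction from original inoculum; 90% and 99% killing also scored.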

Streptococcus pneumoniae [2] = experiment: Antimicrobial activity against Streptococcus pneumoniae 5 by time-kill analysis; how it was run: as §1
Streptococcus pneumoniae [3] = experiment: Antimicrobial activity against Streptococcus pneumoniae isolate 1147 by agar dilution method
How it was run: (§2)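 Agar dilution MIC on Mueller-Hinton agar with 5% sheep blood, inocula 10^4 CFU/spot; amoxicillin-clavulanate combined 1:2; S. pneumoniae ATCC 49619 quality control each run.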

Streptococcus pneumoniae [4] = experiment: Antimicrobial activity against Streptococcus pneumoniae isolate 3455 by agar dilution method
Streptococcus pneumoniae [5] = experiment: Antimicrobial activity against Streptococcus pneumoniae isolate 2880 by agar dilution method; how it was run: as §2
Streptococcus pneumoniae [6] = experiment: Antimicrobial activity against Streptococcus pneumoniae 9 by time-kill analysis; how it was run: as §1
Streptococcus pneumoniae [7] = experiment: Antimicrobial activity against Streptococcus pneumoniae isolate 1424 by agar dilution method; how it was run: as §2
Streptococcus pneumoniae [8] = experiment: Antimicrobial activity against Streptococcus pneumoniae isolate 1055 by agar dilution method
Streptococcus pneumoniae [9] = experiment: Antimicrobial activity against Streptococcus pneumoniae isolate 1146 by agar dilution method; how it was run: as §2
Streptococcus pneumoniae [10] = experiment: Antimicrobial activity against Streptococcus pneumoniae 3 by time-kill analysis
How it was run: as §1, with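 “12,” for “12 and”, “=” for “if”, “drop” for “reduction”, “90%/99%/99.9%” for “90% and 99%”, “scored per strain.” for “also scored.”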

Streptococcus pneumoniae [11] = experiment: Antimicrobial activity against Streptococcus pneumoniae isolate 3346 by agar dilution method
Streptococcus pneumoniae [12] = experiment: Antimicrobial activity against Streptococcus pneumoniae 7 by time-kill analysis
How it was run: as §1, with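 “12,” for “12 and”, “=” for “if”, “drop” for “reduction”, “90%/99%/99.9%” for “90% and 99%”, “scored per strain.” for “also scored.”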

Streptococcus pneumoniae [13] = experiment: Antimicrobial activity against Streptococcus pneumoniae isolate 2688 by agar dilution method; how it was run: as §2
Streptococcus pneumoniae [14] = experiment: Antimicrobial activity against Streptococcus pneumoniae isolate 37 by agar dilution method; how it was run: as §2
Streptococcus pneumoniae [15] = experiment: Antimicrobial activity against Streptococcus pneumoniae 6 by time-kill analysis
How it was run: as §1, with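 “12,” for “12 and”, “=” for “if”, “drop” for “reduction”, “90%/99%/99.9%” for “90% and 99%”, “scored per strain.” for “also scored.”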

Streptococcus pneumoniae [16] = experiment: Antimicrobial activity against Streptococcus pneumoniae isolate 3282 by agar dilution method
Streptococcus pneumoniae [17] = experiment: Antimicrobial activity against Streptococcus pneumoniae isolate 3791 by agar dilution method; how it was run: as §2
Streptococcus pneumoniae [18] = experiment: Antimicrobial activity against Streptococcus pneumoniae isolate 3374 by agar dilution method; how it was run: as §2
Streptococcus pneumoniae [19] = experiment: Antimicrobial activity against Streptococcus pneumoniae 8 by time-kill analysis
How it was run: as §1, with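 “12,” for “12 and”, “=” for “if”, “drop” for “reduction”, “90%/99%/99.9%” for “90% and 99%”, “scored per strain.” for “also scored.”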

Streptococcus pneumoniae [20] = experiment: Antimicrobial activity against Streptococcus pneumoniae isolate 2686 by agar dilution method; how it was run: as §2
Streptococcus pneumoniae [21] = experiment: Antimicrobial activity against Streptococcus pneumoniae isolate 2874 by agar dilution method; how it was run: as §2
Streptococcus pneumoniae [22] = experiment: Antimicrobial activity against Streptococcus pneumoniae isolate 4747 by agar dilution method; how it was run: as §2
Streptococcus pneumoniae [23] = experiment: Antimicrobial activity against Streptococcus pneumoniae isolate 1564 by agar dilution method
Streptococcus pneumoniae [24] = experiment: Antimicrobial activity against Streptococcus pneumoniae isolate 1384 by agar dilution method; how it was run: as §2
Streptococcus pneumoniae [25] = experiment: Antimicrobial activity against Streptococcus pneumoniae isolate 4755 by agar dilution method; how it was run: as §2
Streptococcus pneumoniae [26] = experiment: Antimicrobial activity against Streptococcus pneumoniae isolate 2617 by agar dilution method; how it was run: as §2
Streptococcus pneumoniae [27] = experiment: Antimicrobial activity against penicillin-intermediate Streptococcus pneumoniae by agar dilution method
Streptococcus pneumoniae [28] = experiment: Antimicrobial activity against Streptococcus pneumoniae 2 by time-kill analysis
How it was run: as §1, with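 “12,” for “12 and”, “=” for “if”, “drop” for “reduction”, “90%/99%/99.9%” for “90% and 99%”, “scored per strain.” for “also scored.”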

Streptococcus pneumoniae [29] = experiment: Antimicrobial activity against Streptococcus pneumoniae isolate 1397 by agar dilution method; how it was run: as §2
Streptococcus pneumoniae [30] = experiment: Antimicrobial activity against Streptococcus pneumoniae 11 by time-kill analysis
How it was run: as §1, with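 “12,” for “12 and”, “=” for “if”, “drop” for “reduction”, “90%/99%/99.9%” for “90% and 99%”, “scored per strain.” for “also scored.”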

Streptococcus pneumoniae [31] = experiment: Antimicrobial activity against Streptococcus pneumoniae isolate 3263 by agar dilution method
Streptococcus pneumoniae [32] = experiment: Antimicrobial activity against Streptococcus pneumoniae 10 by time-kill analysis
How it was run: as §1, with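 “12,” for “12 and”, “=” for “if”, “drop” for “reduction”, “90%/99%/99.9%” for “90% and 99%”, “scored per strain.” for “also scored.”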

Streptococcus pneumoniae [33] = experiment: Antimicrobial activity against Streptococcus pneumoniae isolate 3458 by agar dilution method
Streptococcus pneumoniae [34] = experiment: Antimicrobial activity against Streptococcus pneumoniae isolate 3587 by agar dilution method
Streptococcus pneumoniae [35] = experiment: Antimicrobial activity against Streptococcus pneumoniae 4 by time-kill analysis
How it was run: as §1, with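 “12,” for “12 and”, “=” for “if”, “drop” for “reduction”, “90%/99%/99.9%” for “90% and 99%”, “scored per strain.” for “also scored.”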

Streptococcus pneumoniae [36] = experiment: Antimicrobial activity against penicillin-susceptible Streptococcus pneumoniae by agar dilution method
Streptococcus pneumoniae [37] = experiment: Antimicrobial activity against Streptococcus pneumoniae isolate 24 by agar dilution method
Streptococcus pneumoniae [38] = experiment: Antimicrobial activity against penicillin-resistant Streptococcus pneumoniae by agar dilution method; how it was run: as §2
Streptococcus pneumoniae [39] = experiment: Antimicrobial activity against Streptococcus pneumoniae isolate 3275 by agar dilution method; how it was run: as §2
Streptococcus pneumoniae [40] = experiment: Antimicrobial activity against Streptococcus pneumoniae isolate 3260 by agar dilution method
Streptococcus pneumoniae [41] = experiment: Antimicrobial activity against Streptococcus pneumoniae isolate 3481 by agar dilution method; how it was run: as §2
Streptococcus pneumoniae [42] = experiment: Antimicrobial activity against Streptococcus pneumoniae 19A by agar dilution method; how it was run: as §2
Streptococcus pneumoniae [43] = experiment: Antimicrobial activity against Streptococcus pneumoniae 12 by time-kill analysis
How it was run: as §1, with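 “12,” for “12 and”, “=” for “if”, “drop” for “reduction”, “90%/99%/99.9%” for “90% and 99%”, “scored per strain.” for “also scored.”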

Streptococcus pneumoniae [44] = experiment: Antimicrobial activity against Streptococcus pneumoniae isolate 1394 by agar dilution method
Streptococcus pneumoniae [45] = experiment: Antimicrobial activity against Streptococcus pneumoniae isolate 33 by agar dilution method; how it was run: as §2
Streptococcus pneumoniae [46] = experiment: Antimicrobial activity against Streptococcus pneumoniae isolate 3412 by agar dilution method; how it was run: as §2
Streptococcus pneumoniae [47] = experiment: Antimicrobial activity against Streptococcus pneumoniae isolate 3681 by agar dilution method; how it was run: as §2

COc1c(N2CCNC(C)C2)c(F)cc2c(=O)c(C(=O)O)cn(C3CC3)c12 (stereo unspecified) [GATIFLOXACIN]
MIC (Streptococcus pneumoniae [1]): 4 µg/mL (≈ 10.7 µM)
MIC (Streptococcus pneumoniae [2]): 0.5 µg/mL (≈ 1.33 µM)
MIC (Streptococcus pneumoniae [3]): 4 µg/mL (≈ 10.7 µM)
MIC (Streptococcus pneumoniae [4]): 0.5 µg/mL (≈ 1.33 µM)
MIC (Streptococcus pneumoniae [5]): 0.25 µg/mL (≈ 0.666 µM)
MIC (Streptococcus pneumoniae [6]): 0.5 µg/mL (≈ 1.33 µM)
MIC (Streptococcus pneumoniae [7]): 0.25 µg/mL (≈ 0.666 µM)
MIC (Streptococcus pneumoniae [8]): 16 µg/mL (≈ 42.6 µM)
MIC (Streptococcus pneumoniae [9]): 2 µg/mL (≈ 5.33 µM)
MIC (Streptococcus pneumoniae [10]): 0.25 µg/mL (≈ 0.666 µM)
MIC (Streptococcus pneumoniae [11]): 0.125 µg/mL (≈ 0.333 µM)
MIC (Streptococcus pneumoniae [12]): 0.5 µg/mL (≈ 1.33 µM)
MIC (Streptococcus pneumoniae [13]): 0.5 µg/mL (≈ 1.33 µM)
MIC (Streptococcus pneumoniae [14]): 0.5 µg/mL (≈ 1.33 µM)
MIC (Streptococcus pneumoniae [15]): 0.25 µg/mL (≈ 0.666 µM)
MIC (Streptococcus pneumoniae [16]): 0.125 µg/mL (≈ 0.333 µM)
MIC (Streptococcus pneumoniae [17]): 0.5 µg/mL (≈ 1.33 µM)
MIC (Streptococcus pneumoniae [18]): 0.25 µg/mL (≈ 0.666 µM)
MIC (Streptococcus pneumoniae [19]): 0.25 µg/mL (≈ 0.666 µM)
MIC (Streptococcus pneumoniae [20]): 0.25 µg/mL (≈ 0.666 µM)
MIC (Streptococcus pneumoniae [21]): 0.5 µg/mL (≈ 1.33 µM)
MIC (Streptococcus pneumoniae [22]): 0.125 µg/mL (≈ 0.333 µM)
MIC (Streptococcus pneumoniae [23]): 0.5 µg/mL (≈ 1.33 µM)
MIC (Streptococcus pneumoniae [24]): 0.5 µg/mL (≈ 1.33 µM)
MIC (Streptococcus pneumoniae [25]): 0.25 µg/mL (≈ 0.666 µM)
MIC (Streptococcus pneumoniae [26]): 0.5 µg/mL (≈ 1.33 µM)
MIC50 (Streptococcus pneumoniae [27]): 0.25 µg/mL (≈ 0.666 µM)
MIC90 (Streptococcus pneumoniae [27]): 0.5 µg/mL (≈ 1.33 µM)
MIC (Streptococcus pneumoniae [28]): 0.25 µg/mL (≈ 0.666 µM)
MIC (Streptococcus pneumoniae [29]): 0.5 µg/mL (≈ 1.33 µM)
MIC (Streptococcus pneumoniae [30]): 0.5 µg/mL (≈ 1.33 µM)
MIC (Streptococcus pneumoniae [31]): 0.25 µg/mL (≈ 0.666 µM)
MIC (Streptococcus pneumoniae [32]): 0.25 µg/mL (≈ 0.666 µM)
MIC (Streptococcus pneumoniae [33]): 0.5 µg/mL (≈ 1.33 µM)
MIC (Streptococcus pneumoniae [34]): 0.25 µg/mL (≈ 0.666 µM)
MIC (Streptococcus pneumoniae [35]): 4 µg/mL (≈ 10.7 µM)
MIC50 (Streptococcus pneumoniae [36]): 0.5 µg/mL (≈ 1.33 µM)
MIC90 (Streptococcus pneumoniae [36]): 4 µg/mL (≈ 10.7 µM)
MIC (Streptococcus pneumoniae [37]): 0.5 µg/mL (≈ 1.33 µM)
MIC50 (Streptococcus pneumoniae [38]): 0.5 µg/mL (≈ 1.33 µM)
MIC90 (Streptococcus pneumoniae [38]): 1 µg/mL (≈ 2.66 µM)
MIC (Streptococcus pneumoniae [39]): 0.25 µg/mL (≈ 0.666 µM)
MIC (Streptococcus pneumoniae [40]): 0.125 µg/mL (≈ 0.333 µM)
MIC (Streptococcus pneumoniae [41]): 0.25 µg/mL (≈ 0.666 µM)
MIC50 (Streptococcus pneumoniae [42]): 0.5 µg/mL (≈ 1.33 µM)
MIC90 (Streptococcus pneumoniae [42]): 0.5 µg/mL (≈ 1.33 µM)
MIC (Streptococcus pneumoniae [43]): 0.25 µg/mL (≈ 0.666 µM)
MIC (Streptococcus pneumoniae [44]): 0.5 µg/mL (≈ 1.33 µM)
MIC (Streptococcus pneumoniae [45]): 0.5 µg/mL (≈ 1.33 µM)
MIC (Streptococcus pneumoniae [46]): 0.25 µg/mL (≈ 0.666 µM)
MIC (Streptococcus pneumoniae [47]): 0.5 µg/mL (≈ 1.33 µM)
